# Values joined by “and” are separate entries in the source; they are usually repeats but may differ in a detail not shown here. Equal values may be shown once.
# Key:
# [1] = biological target: 5-hydroxytryptamine receptor 6 (Rattus norvegicus, UniProt P31388); experiment: Binding affinity against 5-hydroxytryptamine 6 receptor from CHO cell membranes using [3H]5-HT as the radioligand.
# Outline: (§1)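 Binding by the Johansson et al. method. 5-HT2A used [3H]ketanserin and 5-HT2C used [3H]mesulergine, both on rat cortex. 5-HT6 and 5-HT7 used [3H]-5-HT on CHO cell membranes expressing the rat receptors.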
# [2] = Antagonism of the induced potentiation of K+ stimulated [3H]5-HT release from brain slices with 5-HT (1000 nM) at a concentration of 1000 nM.; assay type: functional, Rattus norvegicus
# Outline: (§2)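 Rat occipital cortex slices (0.3 × 0.3 mm) were preloaded with [3H]-5-HT and superfused at 0.4 mL/min with oxygenated Krebs-Henseleit buffer, pH 7.4, containing 2.5 μM citalopram. After a 50 min wash, 4-min fractions were collected. 25 mM KCl was applied for 4 min at 62 min and again at 98 min. Test compound and 5-HT were given together in the same solution for 72 min. Fraction and slice radioactivity were counted by liquid scintillation. S2/S1 was expressed as % of control; Dunnett's t-test after ANOVA.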
# [3] = Antagonism of the induced potentiation of K+ stimulated [3H]5-HT release from brain slices with 5-HT (100 nM) at a concentration of 1000 nM.; assay type: functional, Rattus norvegicus; outline: as §2
# Rattus norvegicus [4] = organism: Rattus norvegicus; experiment: Percent control of the stimulation ratio S2 (second stimulation)/S1(first stimulation) at a concentration of 1000 nM. (p<0.05); assay type: functional
# Rattus norvegicus [5] = organism: Rattus norvegicus; experiment: Percent control of the stimulation ratio S2 (second stimulation)/S1(first stimulation) at a concentration of 100 nM. (P<0.05); assay type: functional
# Rattus norvegicus [6] = organism: Rattus norvegicus; experiment: Percent control of the stimulation ratio S2 (second stimulation)/S1(first stimulation) at a concentration of 10 nM. (P>0.05); assay type: functional
# [7] = Antagonism of the induced potentiation of K+ stimulated [3H]5-HT release from brain slices with 5-HT (1000 nM) at a concentration of 1000nM, expressed as percent of control; assay type: functional, Rattus norvegicus; set-up: scale not given: the % may be the effect or the level left
# Outline: (§3)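 Superfused rat occipital cortex slices (0.3 × 0.3 mm) preloaded with [3H]-5-HT; Krebs-Henseleit pH 7.4 with 2.5 μM citalopram, 0.4 mL/min. Two 4-min 25 mM KCl pulses (62 and 98 min). Compound and 5-HT were given in the same solution. Fractions and slices were counted by scintillation. S2/S1 is expressed as % of control.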
# [8] = Antagonism of the induced potentiation of K+ stimulated [3H]-5-HT release from brain slices with 5-HT (100 nM) at a concentration of 1000 nM, expressed as percent of control; assay type: functional, Rattus norvegicus; set-up: scale not given: the % may be the effect or the level left; outline: as §3
# [9] = Potentiation of K+ stimulated release of [3H]5-HT from brain slices at a concentration of 1000 nM. (activity expressed as ratio of S2 (second stimulation)/S1(first stimulation)); assay type: functional, Rattus norvegicus
# Outline: (§4)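 Rat occipital cortex slices (0.3 × 0.3 mm) preloaded with [3H]-5-HT, superfused at 0.4 mL/min with oxygenated Krebs-Henseleit pH 7.4 containing 2.5 μM citalopram. Two 4-min 25 mM KCl pulses at 62 and 98 min, compound present for 72 min spanning S2. Fractional release counted by liquid scintillation. S2/S1 ratio reported, also as % of control; n=3–8.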
# [10] = Potentiation of K+ stimulated release of [3H]5-HT from brain slices at a concentration of 100 nM. (activity expressed as ratio of S2 (second stimulation)/S1(first stimulation)); assay type: functional, Rattus norvegicus; outline: as §4
# [11] = Effect on 5-HTP turnover in Frontal cortex of rat brain, expressed as percent of control; assay type: functional
# Outline: (§5)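 Rats received compound 20 mg/kg sc or saline 30 min before NSD 1015 (3-hydroxybenzylhydrazine dihydrochloride), 100 mg/kg sc. They were killed 30 min later. Hypothalamus, hippocampus, frontal cortex and striatum were dissected, frozen on dry ice and stored at -70 °C. 5-HTP, 5-HT and 5-HIAA were measured by HPLC and expressed as % of saline control.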
# Rattus norvegicus [12] = experiment: Effect on the wet dog shake response(WDS) in rats after 10 determinations at a dose of 3 mg/kg, sc pretreated with saline; assay type: functional; details: route subcutaneous
# Outline: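 Rats were pretreated with pCPA 200 mg/kg ip or saline at 72 and 48 h before compound, 3 mg/kg sc. Wet dog shakes (whole-body and head shakes) were counted from 5 to 65 min after injection. Groups of 8-10 rats were compared with saline-treated rats (n = 30), Dunnett's t-test after ANOVA.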
# Rattus norvegicus [13] = organism: Rattus norvegicus; experiment: Effect on 5-HIAA/5-HT turnover in Hippocampus of rat brain, expressed as percent of control; assay type: functional; outline: as §5
# Rattus norvegicus [14] = organism: Rattus norvegicus; experiment: Effect on 5-HTP turnover in Hippocampus of rat brain, expressed as percent of control; assay type: functional; outline: as §5
# Rattus norvegicus [15] = organism: Rattus norvegicus; experiment: Effect on 5-HIAA/5-HT turnover in Hyphalamus of rat brain, expressed as percent of control; assay type: functional; outline: as §5
# Rattus norvegicus [16] = organism: Rattus norvegicus; experiment: Effect on 5-HTP turnover in Striatum of rat brain, expressed as percent of control; assay type: functional; outline: as §5
# [17] = biological target: 5-hydroxytryptamine receptor 7 (Rattus norvegicus, UniProt P32305); experiment: Binding affinity against 5-hydroxytryptamine 7 receptor using from CHO cell membranes [3H]5-HT as the radioligand.; outline: as §1
# Chain of 5-hydroxytryptamine receptor 7 (P32305 whole entry): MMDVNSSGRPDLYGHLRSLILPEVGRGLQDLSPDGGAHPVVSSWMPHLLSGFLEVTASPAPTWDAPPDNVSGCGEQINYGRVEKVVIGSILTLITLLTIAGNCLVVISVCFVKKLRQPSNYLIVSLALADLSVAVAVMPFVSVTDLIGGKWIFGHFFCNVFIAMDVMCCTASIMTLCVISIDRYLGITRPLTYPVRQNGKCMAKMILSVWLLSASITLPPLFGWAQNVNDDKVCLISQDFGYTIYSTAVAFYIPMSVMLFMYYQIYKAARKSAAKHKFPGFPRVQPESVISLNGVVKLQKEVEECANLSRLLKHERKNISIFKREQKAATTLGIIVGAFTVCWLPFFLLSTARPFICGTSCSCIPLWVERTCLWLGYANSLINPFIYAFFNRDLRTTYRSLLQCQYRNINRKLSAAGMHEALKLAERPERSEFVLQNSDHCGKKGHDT
# Chain of 5-hydroxytryptamine receptor 6 (P31388 whole entry): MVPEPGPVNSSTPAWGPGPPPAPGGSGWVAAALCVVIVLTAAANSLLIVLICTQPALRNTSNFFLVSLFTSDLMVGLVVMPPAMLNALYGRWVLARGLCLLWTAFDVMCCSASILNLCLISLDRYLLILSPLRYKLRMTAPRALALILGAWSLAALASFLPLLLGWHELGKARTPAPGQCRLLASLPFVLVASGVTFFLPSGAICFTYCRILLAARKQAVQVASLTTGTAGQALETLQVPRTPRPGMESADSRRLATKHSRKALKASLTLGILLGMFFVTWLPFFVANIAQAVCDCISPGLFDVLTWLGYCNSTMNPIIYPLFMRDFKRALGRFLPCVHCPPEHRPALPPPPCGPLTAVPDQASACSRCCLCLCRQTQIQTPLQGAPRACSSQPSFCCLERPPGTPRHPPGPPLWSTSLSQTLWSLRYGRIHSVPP
smiles,measurement,setting,value
C1=C(CN2CCOCC2)COc2c1cccc2OC[C@H]1CNCCO1.CS(=O)(=O)O,Ki,[1],> 3 µM
same,Ratio of stimulation,[2],1.12 and 0.8
same,Ratio of stimulation,[3],1.28 and 1.39
same,Control,Rattus norvegicus [4],153%
same,Control,Rattus norvegicus [5],131%
same,Control,Rattus norvegicus [6],115%
same,Activity,[7],149% and 107%
same,Activity,[8],149% and 161%
same,Potentiation,[9],1.44
same,Potentiation,[10],1.23
same,Activity,[11],142%
same,No. of WDS/60 min,Rattus norvegicus [12],17
same,Activity,Rattus norvegicus [13],142%
same,Activity,Rattus norvegicus [14],148%
same,Activity,Rattus norvegicus [15],166%
same,Activity,Rattus norvegicus [16],142%
same,Ki,[17],> 3 µM
